pEC50: −log10 of the molar value.
Key:
[1] = Inhibition of mouse RML prion protein infected in mouse ScN2a-cl3 cells after 5 days; type: cell-based; conditions: N2a-cl3, 120 h
[2] = AUC in mouse brain at 40 mg/kg, po administered as single dose; type: ADME, organism-based; parameters: dose 40 mg/kg, route oral
[3] = Drug concentration at steady state in mouse brain assessed as total compound level in brain homogenates at 40 mg/kg/day, po measured after 3 days; type: ADME, organism-based; parameters: route oral; conditions: brain homogenate, read-out: Css
Outline: (§1)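 Mice received compound mixed into a liquid rodent diet for 3 days at about 40, 80, 130 or 210 mg kg-1 day-1. Plasma and brain were collected at the end of the last dosing cycle, at a single time point, and analysed as in the single-dose PK studies. Values are total drug in brain homogenate and are treated as pseudo-steady-state concentrations.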

[4] = Drug concentration at steady state in mouse brain assessed as total compound level in brain homogenates at 80 mg/kg/day, po measured after 3 days; type: ADME, organism-based; parameters: route oral; conditions: brain homogenate, read-out: Css; outline: as §1
[5] = Drug concentration at steady state in mouse brain assessed as total compound level in brain homogenates at 130 mg/kg/day, po measured after 3 days; type: ADME, organism-based; parameters: route oral; conditions: brain homogenate, read-out: Css; outline: as §1
[6] = Drug concentration at steady state in mouse brain assessed as total compound level in brain homogenates at 210 mg/kg/day, po measured after 3 days; type: ADME, organism-based; parameters: route oral; conditions: brain homogenate, read-out: Css; outline: as §1
[7] = Unbound fraction in mouse brain; type: ADME, tissue-based
Outline: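 The fraction unbound in mouse brain tissue was estimated with an in vitro brain tissue binding assay.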

[8] = Volume of distribution at steady state in FVB mouse plasma at 1 mg/kg, iv administered as single dose; type: ADME, organism-based; parameters: dose 1 mg/kg, route intravenous; conditions: read-out: Vdss
Outline: (§2)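 Female FVB mice were given a single dose, 1 mg/kg iv or 10 mg/kg po, and plasma and brain were analysed separately. Brain samples were whole-brain homogenate. Parameters came from concentration–time curves: Vss, clearance, half-life, Cmax, AUC, brain/plasma AUC ratio and bioavailability.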

[9] = Clearance in FVB mouse plasma at 1 mg/kg, iv administered as single dose; type: ADME, organism-based; parameters: dose 1 mg/kg, route intravenous; outline: as §2
[10] = Half life in FVB mouse plasma at 1 mg/kg, iv administered as single dose; type: ADME, organism-based; parameters: dose 1 mg/kg, route intravenous; outline: as §2
[11] = Half life in FVB mouse plasma at 10 mg/kg, po administered as single dose; type: ADME, organism-based; parameters: dose 10 mg/kg, route oral; outline: as §2
[12] = Cmax in FVB mouse plasma at 1 mg/kg, iv administered as single dose; type: ADME, organism-based; parameters: dose 1 mg/kg, route intravenous; outline: as §2
[13] = Cmax in FVB mouse plasma at 10 mg/kg, po administered as single dose; type: ADME, organism-based; parameters: dose 10 mg/kg, route oral; outline: as §2
[14] = Cmax in FVB mouse brain at 10 mg/kg, po administered as single dose; type: ADME, organism-based; parameters: dose 10 mg/kg, route oral; outline: as §2
[15] = AUC in FVB mouse plasma at 1 mg/kg, iv administered as single dose; type: ADME, organism-based; parameters: dose 1 mg/kg, route intravenous
[16] = AUC in FVB mouse plasma at 10 mg/kg, po administered as single dose; type: ADME, organism-based; parameters: dose 10 mg/kg, route oral
[17] = AUC in FVB mouse brain at 10 mg/kg, po administered as single dose; type: ADME, organism-based; parameters: dose 10 mg/kg, route oral
[18] = Ratio of drug level in brain to plasma in FVB mouse brain at 10 mg/kg, po administered as single dose; type: ADME, organism-based; parameters: dose 10 mg/kg, route oral; conditions: brain and plasma, read-out: BPR; outline: as §2
[19] = Oral bioavailability in FVB mouse […] at 10 mg/kg administered as single dose; type: ADME, organism-based; conditions: plasma; outline: as §2
[20] = (§3) Cmax in mouse brain at 10 mg/kg, po administered as single dose; type: ADME, organism-based; parameters: dose 10 mg/kg, route oral; conditions: brain
[21] = (§4) AUC in mouse brain at 10 mg/kg, po administered as single dose; type: ADME, organism-based; parameters: dose 10 mg/kg, route oral; conditions: brain
[22] = AUC in mouse plasma at 10 mg/kg, po administered as single dose; type: ADME, organism-based; parameters: dose 10 mg/kg, route oral; conditions: plasma
[23] = system: Brain; experiment: as §3; type: ADME, organism-based; parameters: dose 10 mg/kg, route oral; conditions: in vivo
[24] = system: Brain; experiment: as §4; type: ADME, organism-based; parameters: dose 10 mg/kg, route oral; conditions: in vivo
[25] = system: Mus musculus; experiment: Increase in survival in sc dosed mouse prion disease model assessed as increase in survival; type: functional
[26] = system: Mus musculus; experiment: Increase in survival in sc dosed mouse prion disease model assessed as extension of survival relative to untreated control; type: functional

SMILES: Cc1ccc(Nc2nc(-c3ccncc3)cs2)nc1
- pEC50 [1]: 5.80
- AUC [2]: 9.7 µM·h

SMILES: Cc1cccc(Cn2cc(-c3ccc(-c4cccnc4)cc3)cn2)n1
- pEC50 [1]: < 5.00

SMILES: Cc1ccc(Nc2nc(-c3cc(-c4ccccc4)no3)cs2)nc1
- pEC50 [1]: 6.02
- AUC [2]: 23.2 µM·h
- concentration at 72 h [3]: 880 nM
- concentration at 72 h [4]: 5.39 µM
- concentration at 72 h [5]: 23.3 µM
- concentration at 72 h [6]: 12.6 µM

SMILES: Cc1ccnc(Nc2nc(-c3ccc(-c4ccccn4)s3)cs2)c1
- fraction unbound [7]: 0.08
- AUC [2]: 60.2 µM·h
- Vd [8]: 12.6 L/kg
- clearance [9]: 151 mL/min/kg
- half-life [10]: 70.8 min
- half-life [11]: 58.8 min
- Cmax [12]: 520 nM
- Cmax [13]: 430 nM
- Cmax [14]: 1620 nM
- AUC [15]: 0.3 µM·h
- AUC [16]: 0.82 µM·h
- AUC [17]: 4.54 µM·h
- Kp [18]: 5.53
- bioavailability [19]: 27.3%

SMILES: Cc1cccc(Nc2nc(-c3ccc(-c4ccnn4C)cc3)cs2)n1
- pEC50 [1]: 7.05

SMILES: O=C(Nc1nc(-c2ccc(-c3ccccc3)cc2)cs1)C1CC1
- Cmax [20]: 4.34 µM
- AUC [21]: 18.6 µM·h
- AUC [22]: 12.7 µM·h

SMILES: Cc1cccc(Nc2nc(-c3ccc(-c4ccncc4)cc3)cs2)n1
- pEC50 [1]: 7.06
- Cmax [23]: 500 nM
- AUC [24]: 1.68 µM·h

SMILES: c1ccc2cc(Nc3nc(-c4cc5ccccc5o4)cs3)ncc2c1
- pEC50 [1]: 6.04
- AUC [2]: 10.9 µM·h

SMILES: O=C(CN1CCCC1)Nc1ccc(Cc2ccc(NC(=O)CN3CCCC3)cc2)cc1
- Survival [25]: 20%
- Activity [26]: 12%

Reference: ChEMBL document CHEMBL3352428, “Successes and challenges in phenotype-based lead discovery for prion diseases” (J Med Chem, 2014)
